The record followed here is ChEMBL document CHEMBL1155970, “Synthesis and biological evaluation of quinic acid derivatives as anti-inflammatory agents” (Bioorg Med Chem Lett, 2009).

As a reminder, the IC50 is the concentration that inhibits the measured activity by half.

Active and inactive are the calls of the source. No cut-off for these calls is given here.

Data set [1] has as its system Radical scavenging activity. The data set is described as follows: Antioxidant activity assessed as DPPH radical scavenging activity by UV-visible spectrophotometry. In kind it is functional. In short, it runs like this: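 DPPH stock at 0.625 mM in 50% acetone, stored at 4 °C in the dark; diluted daily to a 0.208 mM working solution. Samples in 50% acetone were mixed 1:1 with working DPPH, giving 0.104 mM DPPH initially. Mixtures were vortexed and read immediately at 515 nm against a 50% acetone blank, and remaining DPPH was calculated.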

The test system of data set [2] is A549. The data set is described as follows: Inhibition of human NF-kappaB in TNF-alpha-stimulated A549 cells assessed as secreted alkaline phosphatase level at 1 uM after 18 hrs. In kind it is cell-based. In short, it runs like this:
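The A549 NF-κB–SEAP reporter line was given TNF-α (10 ng/mL) plus compound at a single concentration, with dexamethasone as positive control. Supernatant SEAP was read 18 h later by chemiluminescence. Results are expressed as % inhibition relative to TNF-α alone, mean ± standard deviation, n = 3.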

Data set [3] can be described thus: Inhibition of human NF-kappaB in TNF-alpha-stimulated A549 cells assessed as secreted alkaline phosphatase level after 18 hrs. Type of data set: cell-based. The settings on record: A549, 18 h. In short, it runs like this:
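Type II-like A549 cells stably carrying an NF-κB response element–SEAP reporter were plated overnight at 6 × 10⁴ cells/well. They were then stimulated with human recombinant TNF-α (10 ng/mL) together with compound. After 18 h, supernatant SEAP was measured by chemiluminescence and normalized to lysate total protein (BCA). IC50 came from dose–response curves, n = 3 separate experiments.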

The test system of data set [4] is A549. The experiment in a line: Cytotoxicity against human A549 cells after 2 hrs by MTS assay. Type of data set: cell-based. Conditions: a549, 18 h, in the assay text read “18 hrs” for “2 hrs”. An outline of the steps:
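A549SN cells were plated at 1 × 10⁴ per well and held 24 h at 37 °C, then treated in duplicate for 18 h alongside vehicle and medium-only controls. Viability was read by MTS: formazan absorbance at 490 nm after 2 h, with the media-only background subtracted.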
On the technique in general: Formazan colour is commonly taken as a measure of viable cells.

As for `O=C1O[C@H]([C@@H](O)CO)C(O)=C1O`, in data set [1], the outcome was Active.
`CCCNC(=O)[C@]1(O)C[C@@H](O)[C@@H](O)[C@H](O)C1`: the result with A549 [2] was Active. Besides, the outcome in data set [1] was inactive. Moreover, the IC50 in data set [3] was 2830 nM. Also, the Activity entry in the data set on A549 [4] is “Not Active”.
In the case of `CC(C)(C)OC(=O)NCCNC(=O)[C@]1(O)C[C@@H](O)[C@@H](O)[C@H](O)C1`, in the data set on A549 [2], the result was Active.
As to `CC(C)NC(=O)[C@]1(O)C[C@@H](O)[C@@H](O)[C@H](O)C1`, the result in the data set with A549 [2] was Active.
`CC(=O)O[C@@H]1C[C@](OC(C)=O)(C(=O)O)C[C@@H](OC(C)=O)[C@H]1OC(C)=O`: the result in the data set on A549 [2] was inactive.
On to `O=C(/C=C/c1ccc(O)c(O)c1)O[C@@H]1C[C@](O)(C(=O)O)C[C@@H](O)[C@H]1O`, for which the outcome in data set [1] was Active.
As to `O=C(O)[C@]1(O)C[C@@H](O)[C@@H](O)[C@H](O)C1` [QUINIC ACID], the result in data set [1] was inactive. The Activity result in the data set on A549 [4] is given as “Not Active”.
In the case of `O=C(O)/C=C/c1ccc(O)c(O)c1`, the outcome in data set [1] was Active.
Take `NCCNC(=O)[C@]1(O)C[C@@H](O)[C@@H](O)[C@H](O)C1`: the outcome in the data set with A549 [2] was Active.
